Calls of active or inactive are those of the source. The rule behind the calls is not given here.

The target in assay [1] is T1, Cathepsin B (Homo sapiens, UniProt P07858). In words: Mixed inhibition of human recombinant cathepsin B exopeptidase activity using Abz-Gly-Ile-Val-Arg-Ala-Lys(Dnp)-OH substrate assessed as inhibition constant for enzyme-substrate-inhibitor complex. Summed up: (§1)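 Recombinant human catB was preactivated for 5 min at 37 °C in 60 mM acetate pH 5.0 with 0.1% PEG 8000, 5 mM DTT and 1.5 mM EDTA. Abz-GIVRAK(Dnp)-OH was used at 1, 3 and 6 μM (Km 6.3 μM), with inhibitor at 0–200 μM (seven levels) and 5% DMSO. […] Run twice, each in duplicate.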

Assay [2] concerns the target T1, Cathepsin B. The assay can be described thus: Uncompetitive inhibition of human recombinant […] assessed as inhibition constant for enzyme-substrate-inhibitor complex.
Assay [3] addresses T1, Cathepsin B. In words: Mixed inhibition of human recombinant cathepsin B exopeptidase activity using Abz-Gly-Ile-Val-Arg-Ala-Lys(Dnp)-OH substrate assessed as inhibition constant for enzyme-inhibitor complex. Summed up: as §1
The target of assay [4] is T1, Cathepsin B. The assay can be described thus: Noncompetitive inhibition of human recombinant cathepsin B exopeptidase activity using Abz-Gly-Ile-Val-Arg-Ala-Lys(Dnp)-OH substrate. Summed up: (§2)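 Human recombinant catB, preactivated 5 min at 37 °C in assay buffer containing 0.1% PEG 8000, 5 mM DTT and 1.5 mM EDTA. […] Exopeptidase: 60 mM acetate pH 5.0, Abz-GIVRAK(Dnp)-OH 1/3/6 μM (Km 6.3 μM). Inhibitor 0–200 μM, 5% DMSO, 37 °C, fluorescence rate; two runs in duplicate.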

In assay [5] the target is T2, Pro-cathepsin H (Homo sapiens, UniProt P09668).
T2 sequence (P09668 whole entry): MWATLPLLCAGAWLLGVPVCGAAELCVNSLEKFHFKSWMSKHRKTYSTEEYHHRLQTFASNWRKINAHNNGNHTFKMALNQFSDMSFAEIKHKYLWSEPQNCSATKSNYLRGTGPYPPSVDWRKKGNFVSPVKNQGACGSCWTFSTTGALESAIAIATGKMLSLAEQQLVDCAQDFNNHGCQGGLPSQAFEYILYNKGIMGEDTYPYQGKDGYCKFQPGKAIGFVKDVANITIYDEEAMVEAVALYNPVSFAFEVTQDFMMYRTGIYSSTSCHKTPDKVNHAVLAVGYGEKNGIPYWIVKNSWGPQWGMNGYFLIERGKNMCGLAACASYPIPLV
In words: Noncompetitive inhibition of human liver cathepsin H endopeptidase activity using R-AMC substrate assessed as inhibition constant for enzyme-inhibitor complex. Summed up: (§3)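 Native catH isolated from human liver was preactivated for 5 min at 37 °C in 100 mM phosphate pH 6.8 with 0.1% PEG 8000, 5 mM DTT and 1.5 mM EDTA. Arg-AMC was used at 20, 80 and 160 μM, with inhibitor at 0–200 μM (seven levels) and 5% DMSO. […] Run twice in duplicate.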

The species entered for assay [6] is Homo sapiens. The assay can be described thus: Selectivity ratio of Ki for human liver cathepsin H to Ki for human recombinant cathepsin B.
Assay [7] has as its target T2, Pro-cathepsin H. The assay can be described thus: Noncompetitive inhibition of human liver cathepsin H endopeptidase activity using R-AMC substrate assessed as inhibition constant for enzyme-substrate-inhibitor complex. Summed up: as §3
For assay [8], the target named is Procathepsin L (Homo sapiens, UniProt P07711). In words: Competitive inhibition of human recombinant cathepsin L endopeptidase activity using Z-FR-AMC substrate expressed in Escherichia coli assessed as inhibition constant for enzyme-inhibitor complex. Summed up:
(§4)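 Ki from rates at three substrate levels with inhibitor at 0, 20, 40, 60, 80, 100 and 200 μM. Enzymes were preactivated 5 min at 37 °C. CatL (recombinant, E. coli): 100 mM acetate pH 5.5, Z-Phe-Arg-AMC 0.5/1/4 μM. CatH (native, human liver): 100 mM phosphate pH 6.8, Arg-AMC 20/80/160 μM. Buffers held 0.1% PEG 8000, 5 mM DTT and 1.5 mM EDTA, plus 5% DMSO. Two runs in duplicate.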

Assay [9] has as its target T1, Cathepsin B. In words: Mixed inhibition of human recombinant cathepsin B endopeptidase activity using Z-Arg-Arg-AMC substrate assessed as inhibition constant for enzyme-substrate-inhibitor complex.
The species named for assay [10] is Homo sapiens. In words: Selectivity ratio of Ki for human recombinant cathepsin L to Ki for human recombinant cathepsin B.
The target in assay [11] is T1, Cathepsin B. The assay can be described thus: Mixed inhibition of human recombinant cathepsin B […] assessed as inhibition constant for enzyme-inhibitor complex.
For assay [12], the target named is T2, Pro-cathepsin H. The assay can be described thus: Uncompetitive inhibition of human liver cathepsin H endopeptidase activity using R-AMC substrate assessed as inhibition constant for enzyme-substrate-inhibitor complex. Summed up: as §4
For assay [13], the target named is T1, Cathepsin B. In words: Competitive inhibition of human recombinant cathepsin B exopeptidase activity using Abz-Gly-Ile-Val-Arg-Ala-Lys(Dnp)-OH substrate assessed as inhibition constant for enzyme-inhibitor complex. Summed up:
as §2

Assay [14] deals with T1, Cathepsin B. The assay can be described thus: Inhibition of human recombinant cathepsin B exopeptidase activity using Abz-Gly-Ile-Val-Arg-Ala-Lys(Dnp)-OH substrate.
Assay [15] deals with T1, Cathepsin B. In words: Inhibition of human recombinant cathepsin B endopeptidase activity using Z-Arg-Arg-AMC substrate.
Assay [16] has as its system MCF-10A. In words: Inhibition of human MCF10A neoT cell invasion expressing c-Ha-Ras oncogene at 5 uM after 30 mins relative to DMSO-treated control. Type of assay: functional. Particulars: 72 h, in the assay text read “after 72 hrs” for “after 30 mins”. Summed up:
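xCELLigence CIM-16 invasion assay. Upper chamber coated with 5 mg/mL Matrigel; lower well coated with bovine fibronectin. Compound 5 μM or 0.05% DMSO in both chambers, equilibrated 30 min at 37 °C. Then 3 × 10^4 cells seeded in serum-free medium, cell index read every 15 min for 72 h. Invasion = cell index with compound / DMSO; mean ± SD, n = 4, two experiments.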

Sequence of Procathepsin L (P07711 whole entry): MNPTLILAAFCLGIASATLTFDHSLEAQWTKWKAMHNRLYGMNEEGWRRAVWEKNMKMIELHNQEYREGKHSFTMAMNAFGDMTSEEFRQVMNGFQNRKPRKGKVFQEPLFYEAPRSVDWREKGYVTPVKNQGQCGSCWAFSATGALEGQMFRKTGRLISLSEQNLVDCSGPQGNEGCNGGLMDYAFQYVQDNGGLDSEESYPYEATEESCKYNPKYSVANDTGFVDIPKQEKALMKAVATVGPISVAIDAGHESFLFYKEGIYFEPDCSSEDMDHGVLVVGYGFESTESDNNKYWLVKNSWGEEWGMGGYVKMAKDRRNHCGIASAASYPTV

One may read the Ki as the dissociation constant of the complex between target and ligand, obtained from inhibition or displacement. With `N#CCN(Cc1ccccc1)Cc1cc([N+](=O)[O-])c2cccnc2c1O`, the Ki in [1] was 8 µM; in assay [2], 19 µM; in [3] it was 79 µM.

With `CN(CCc1ccccc1)c1ccc([N+](=O)[O-])c2cccnc12`, the results for the Ki in assay [4] and in assay [2] were 350 µM and 175 µM, respectively.

As for `CC1CCN(c2ccc([N+](=O)[O-])c3cccnc23)CC1`, the Ki was found to be 221 µM in [5]; 221 µM in assay [7]; 24 µM in [4]; 155 µM in assay [8]; 105 µM in [9]; 207 µM in [11]. The Ratio Ki was determined as 9 in [6] and 6 in assay [10].

As to `Nc1ccc([N+](=O)[O-])c2ccccc12`, the Ki in assay [4] was 147 µM; in [9], 111 µM; in [11] it was 217 µM.

`O=[N+]([O-])c1ccc(N2CCCC2)c2ccccc12`: the Ki came to 251 µM in assay [12]; 34 µM in assay [4]; 245 µM in assay [8]; 277 µM in assay [9]; 170 µM in assay [11]. Also, the values for the Ratio Ki in [6] and in assay [10] were 7 and above 6, respectively.

For `O=[N+]([O-])c1cc(CNCc2ccccc2)c(O)c2ncccc12`, the results for the Ki in assay [4], in [9] and in assay [11] were 154 µM, 58 µM and 198 µM, respectively.

`O=[N+]([O-])c1ccc(NCc2ccccn2)c2ncccc12`: the results for the Ki in [4], in assay [9] and in [11] were 47 µM, 87 µM and 107 µM, respectively.

In the case of `O=[N+]([O-])c1ccc(N2CCOCC2)c2ccccc12`, the Ki in assay [4] is 85 µM; in assay [9], 125 µM; in [11], 289 µM.

On to `O=C(O)[C@@H]1CCCC[C@@H]1NCc1cc([N+](=O)[O-])c2cccnc2c1O`, for which the Ki was determined as 250 µM in assay [13], 125 µM in assay [9] and 181 µM in assay [11].

In the case of `C[C@@H]1CCCCN1Cc1cc([N+](=O)[O-])c2cccnc2c1O`, the Ki was found to be 243 µM in assay [4], 116 µM in [9] and 203 µM in assay [11].

Consider `CN(CC#N)Cc1cc([N+](=O)[O-])c2cccnc2c1O`, for which the Ki in [4] amounted to 172 µM; in [9] it was 76 µM; in assay [11], 126 µM.

For `CCNCc1cc([N+](=O)[O-])c2cccnc2c1O`, the Ki in [4] stood at 136 µM; in [9] it was 82 µM; in assay [11], 117 µM.

For orientation: inhibition means the drop in the measured response relative to a control, in per cent. `C#CCNc1ccc([N+](=O)[O-])c2cccnc12`: the inhibition entry in assay [14] and in [15] was “inactive” each time.

Consider `O=[N+]([O-])c1ccc(O)c2ccccc12`, for which, in assay [14], the inhibition result was “inactive”. Further, the Ki in assay [9] was 84 µM; in assay [11], 373 µM.

Regarding `CN(Cc1ccccc1)c1ccc([N+](=O)[O-])c2cccnc12`, the Ki in assay [13] amounted to 196 µM; in [9] it was 137 µM; in assay [11], 242 µM.

As for `CCOC(=O)C1CCN(c2ccc([N+](=O)[O-])c3cccnc23)CC1`, the Ki in assay [4] worked out at 38 µM; in assay [9], 113 µM; in assay [11], 162 µM.

Compound `CCCNC(=O)[C@H]1O[C@@H]1C(=O)N[C@H](C(=O)N1CCC[C@H]1C(=O)O)C(C)CC` (single isomer, unassigned) returned an inhibition at 5 µM in assay [16] of 48%.

Take `CCOC(=O)N1CCN(Cc2cc([N+](=O)[O-])c3cccnc3c2O)CC1`: the Ki is 156 µM in assay [4], 87 µM in assay [9] and 129 µM in assay [11].

For `N#CCN(CC#N)c1ccc([N+](=O)[O-])c2ccccc12`, the inhibition entry in [14] and in [15] was “inactive” in each case.

`O=[N+]([O-])c1ccc(N2CCOCC2)c2ncccc12`: the Ki in assay [4] came out at 155 µM; in [9], 153 µM; in assay [11] it was 180 µM.

With `O=[N+]([O-])c1cc([N+](=O)[O-])c2cccnc2c1O`, the figures for the Ki in assay [4] and in assay [2] were 146 µM and 72 µM, respectively.

In the case of `O=[N+]([O-])c1cc(CN2CCN(Cc3cccnc3)CC2)c(O)c2ncccc12`, the values for the Ki in [4], in assay [9] and in assay [11] were 364 µM, 171 µM and 311 µM, respectively.

As for `Nc1c(O)cc(S(=O)(=O)O)c2ccccc12`, in [15], the inhibition entry was “inactive”.

With `N#CCNc1ccc([N+](=O)[O-])c2ccccc12`, the inhibition entry in assay [14] and in assay [15] was “inactive” throughout.

With `O=[N+]([O-])c1cc(CN2CCN(Cc3ccncc3)CC2)c(O)c2ncccc12`, the Ki in assay [4] amounted to 162 µM; in assay [9] it was 94 µM; in assay [11], 143 µM.

In the case of `CCOC(=O)[C@@H]1CCCC[C@@H]1NCc1cc([N+](=O)[O-])c2cccnc2c1O`, the values for the Ki in assay [4], in assay [9] and in assay [11] were 130 µM, 74 µM and 132 µM, respectively.

`O=C(O)c1cc([N+](=O)[O-])c2cccnc2c1O`: the Ki in [13] was determined as 221 µM; in [2], 117 µM.

For `O=[N+]([O-])c1ccc(N2CCCC2)c2ncccc12`, in assay [14], the inhibition entry was “inactive”.

On to `CN(C)c1ccc([N+](=O)[O-])c2cccnc12`, for which the inhibition entry in assay [14] and in assay [15] was “inactive” throughout.

For `CCN(CC)C(=O)C1CCCN(c2ccc([N+](=O)[O-])c3cccnc23)C1` (racemic), the Ki in assay [1] stood at 36 µM; in [9], 117 µM; in [11], 155 µM; in assay [3], 105 µM.

As to `O=S(=O)(O)c1ccc(O)c2ccccc12`, the inhibition result in assay [15] is “inactive”.

As to `O=[N+]([O-])c1ccc(NCc2ccccc2)c2ncccc12`, the Ki amounted to 364 µM in [4], 127 µM in [9] and 349 µM in assay [11].

For `Nc1c(Br)cc([N+](=O)[O-])c2ccccc12`, the inhibition constant Ki in assay [12] was found to be 354 µM; in [4], 212 µM; in assay [2] it was 32 µM; in assay [8], 182 µM. The Ratio Ki in assay [6] was 11; in assay [10], above 6.

The values above are taken from ChEMBL document CHEMBL2311469, “Development of new cathepsin B inhibitors: combining bioisosteric replacements and structure-based design to explore the structure-activity relationships of nitroxoline derivatives” (J Med Chem, 2013).
